Results on five compounds are retold here after ChEMBL document CHEMBL1144030, “Synthesis of a potent and selective (18)F-labeled delta-opioid receptor antagonist derived from the Dmt-Tic pharmacophore for positron emission tomography imaging” (J Med Chem, 2008).

Experiment [1] addresses Mu-type opioid receptor (Rattus norvegicus, UniProt P33535). Kind of experiment: Displacement of [3H]DAMGO from mu opioid receptor in Sprague-Dawley rat brain P2 synaptosomal membrane. The method in brief: (§1)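 Competition binding on rat brain P2 synaptosomes, preincubated to strip endogenous opioids and stored at −80 °C in buffered 20% glycerol. Equilibrium 2.5 h at 23 °C. Separation on GFC filters presoaked in 0.1% polyethylenimine, washed three times with ice-cold buffered BSA. Duplicates, five to eight doses, 3–5 independent membrane preparations; Ki by Cheng-Prusoff, mean ± SE.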
For orientation: Loss of bound radioactivity is the signal in a displacement assay; it reports binding, not function.

The target of experiment [2] is T1, Delta-type opioid receptor (Mus musculus, UniProt P32300). Briefly: Antagonist activity at delta opioid receptor in electrically stimulated-mouse vas deferens. Particulars: read-out: pA2 (converted). Format: functional, tissue-based. The procedure, abridged:
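Mouse vas deferens in organ bath with physiological salt buffer, pH 7.5, electrically stimulated. Antagonism measured against the delta agonist deltorphin-II and expressed as pA2 derived by Schild plot.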

For experiment [3], the target named is Mu-type opioid receptor (Cavia porcellus, UniProt P97266). Briefly: Agonist activity at mu opioid receptor in Hartley guinea pig assessed as inhibition of electrically evoked-contraction. Format: functional. The method in brief:
(§2)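 Isolated tissue: single mouse vas deferens (delta) or myenteric plexus longitudinal muscle strips, 2–3 cm, from small intestine of male Hartley guinea pigs (mu), in organ baths with balanced salt solution, pH 7.5. Inhibition of electrically evoked contraction; IC50 (nM) from dose-response curves, mean ± SE of five or six separate assays.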

For experiment [4], the target named is Delta-type opioid receptor (Rattus norvegicus, UniProt P33533). Kind of experiment: Displacement of [3H]deltorphin2 from delta opioid receptor in Sprague-Dawley rat brain P2 synaptosomal membrane. The procedure, abridged: as §1
The species entered for the next experiment is Rattus norvegicus. Briefly: Ratio of Ki for mu opioid receptor to delta opioid receptor in Sprague-Dawley rat brain P2 synaptosomal membrane. The procedure, abridged:
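Ratio of Ki values from rat brain P2 synaptosome competition binding (2.5 h, 23 °C, equilibrium; filtration on polyethylenimine-treated GFC filters). Ki by Cheng-Prusoff from duplicate assays at five to eight doses, 3–5 independent preparations.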

For experiment [5], the target named is T1, Delta-type opioid receptor. Kind of experiment: Agonist activity at delta opioid receptor in mouse vas deferens assessed as inhibition of electrically evoked-contraction. Format: functional, tissue-based. The method in brief:
as §2

Square brackets hold non-standard residues; d marks the D form. Peptide text beside a SMILES is read from it. * marks the point of attachment. Dmt = Cc1cc(O)cc(C)c1C[C@H](N)C(=O)O; Tic = O=C(O)[C@@H]1Cc2ccccc2CN1; Cbz = O=C(OCc1ccccc1)* Bounds are passed on as bounds.

Chain of Delta-type opioid receptor (Rattus norvegicus, UniProt P33533) (P33533 whole entry): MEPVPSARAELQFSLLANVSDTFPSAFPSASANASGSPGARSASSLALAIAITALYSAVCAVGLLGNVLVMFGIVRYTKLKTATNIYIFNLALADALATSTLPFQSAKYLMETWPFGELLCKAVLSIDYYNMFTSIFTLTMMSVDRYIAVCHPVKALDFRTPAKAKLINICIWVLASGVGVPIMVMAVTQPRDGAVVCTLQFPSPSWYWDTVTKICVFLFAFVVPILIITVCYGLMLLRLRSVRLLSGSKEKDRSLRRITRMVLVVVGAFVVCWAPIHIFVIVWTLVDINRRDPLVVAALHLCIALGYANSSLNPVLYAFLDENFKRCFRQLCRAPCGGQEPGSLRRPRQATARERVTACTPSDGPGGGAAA
T1 sequence (P32300 whole entry): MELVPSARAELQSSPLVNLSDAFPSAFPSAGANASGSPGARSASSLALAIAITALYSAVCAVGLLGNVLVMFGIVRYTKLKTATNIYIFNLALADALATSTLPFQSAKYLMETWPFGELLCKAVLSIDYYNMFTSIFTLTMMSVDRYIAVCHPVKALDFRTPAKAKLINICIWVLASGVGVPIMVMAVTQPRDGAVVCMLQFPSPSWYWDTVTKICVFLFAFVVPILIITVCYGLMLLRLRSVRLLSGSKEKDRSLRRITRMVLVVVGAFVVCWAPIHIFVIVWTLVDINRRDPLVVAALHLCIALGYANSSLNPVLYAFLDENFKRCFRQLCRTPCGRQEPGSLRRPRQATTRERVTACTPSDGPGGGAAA
Chain of Mu-type opioid receptor (Rattus norvegicus, UniProt P33535) (P33535 whole entry): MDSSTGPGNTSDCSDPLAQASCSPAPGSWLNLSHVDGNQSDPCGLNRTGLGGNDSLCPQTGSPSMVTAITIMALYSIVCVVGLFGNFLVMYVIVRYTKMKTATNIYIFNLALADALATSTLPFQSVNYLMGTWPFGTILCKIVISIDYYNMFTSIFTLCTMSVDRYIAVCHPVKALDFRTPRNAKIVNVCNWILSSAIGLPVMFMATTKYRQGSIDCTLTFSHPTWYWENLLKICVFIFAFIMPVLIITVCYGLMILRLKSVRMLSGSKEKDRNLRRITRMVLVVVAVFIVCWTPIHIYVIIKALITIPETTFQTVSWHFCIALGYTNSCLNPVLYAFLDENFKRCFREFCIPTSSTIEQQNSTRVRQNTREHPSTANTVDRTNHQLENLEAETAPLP
Chain of Mu-type opioid receptor (Cavia porcellus, UniProt P97266) (P97266 whole entry): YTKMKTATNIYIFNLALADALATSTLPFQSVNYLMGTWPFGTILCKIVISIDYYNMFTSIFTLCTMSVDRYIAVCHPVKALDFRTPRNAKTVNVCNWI

For `Cc1cc(O)cc(C)c1C[C@H](N)C(=O)N1Cc2ccccc2C[C@@H]1C(=O)NCCCC[C@H](NC(=O)c1ccc(F)cc1)C(=O)O`, the Ki (usually the equilibrium dissociation constant of an inhibitor or competing ligand from its target) on Mu-type opioid receptor [1] is 41.2 nM; in experiment [4], 0.172 nM. The Kb in experiment [2] is 5.62 nM. Besides, the IC50 – broadly, the point on the concentration scale where inhibition reaches its midpoint – at Mu-type opioid receptor [3] came to 1920 nM. Moreover, the Ratio Ki in the experiment filed under Rattus norvegicus is 240.
Turning to `Cc1cc(O)cc(C)c1C[C@H](N)C(=O)N1Cc2ccccc2C[C@H]1C(=O)N[C@@H](Cc1ccccc1)C(=O)N[C@@H](CCCCNC(=O)c1ccc(F)cc1)C(=O)O`, the IC50 is 5180 nM in experiment [5] and 50.6 nM at Mu-type opioid receptor [3]. The figures for the Ki (at Mu-type opioid receptor [1]; in experiment [4]) were 13.2 nM and 0.248 nM, respectively. Besides, in experiment [2], the Kb is 0.355 nM.
Take `Cc1cc(O)cc(C)c1C[C@H](N)C(=O)N1Cc2ccccc2C[C@H]1C(=O)N[C@@H](Cc1ccccc1)C(=O)N[C@@H](CCCCNC(=O)OCc1ccccc1)C(=O)O` (H-[Dmt][Tic]FK(Cbz)-OH): the Ki on Mu-type opioid receptor [1] came out at 2.75 nM; in experiment [4] it was 0.019 nM. The IC50 on Mu-type opioid receptor [3] was more than 10000 nM.
Take `Cc1cc(O)cc(O)c1C[C@H](N)C(=O)N1Cc2ccccc2C[C@@H]1C(=O)N[C@@H](Cc1ccccc1)C(=O)N[C@@H](CCCCNC(=O)OCc1ccccc1)C(=O)O`: in the experiment filed under Rattus norvegicus, the Ratio Ki was 145.
For the compound `Cc1cc(O)cc(C)c1C[C@H](N)C(=O)N1Cc2ccccc2C[C@@H]1C(=O)N[C@@H](Cc1ccccc1)C(=O)N[C@@H](CCCCNC(=O)c1ccc(F)cc1)C(=O)O`, in the experiment filed under Rattus norvegicus, the Ratio Ki was found to be 53.
